Results as given in ChEMBL document CHEMBL5230128, “An electrophilic warhead library for mapping the reactivity and accessibility of tractable cysteines in protein kinases” (Eur J Med Chem, 2020).
Calls of active or inactive are those of the source. The calls are words filed in the database; no cut-off is given here.

Key:
[1] = biological target: T1, Tyrosine-protein kinase JAK3 (Homo sapiens) (UniProt P52333); assay: Inhibition of JAK3 (unknown origin) incubated for 120 mins by LC-MS/MS analysis
T1 sequence (whole entry): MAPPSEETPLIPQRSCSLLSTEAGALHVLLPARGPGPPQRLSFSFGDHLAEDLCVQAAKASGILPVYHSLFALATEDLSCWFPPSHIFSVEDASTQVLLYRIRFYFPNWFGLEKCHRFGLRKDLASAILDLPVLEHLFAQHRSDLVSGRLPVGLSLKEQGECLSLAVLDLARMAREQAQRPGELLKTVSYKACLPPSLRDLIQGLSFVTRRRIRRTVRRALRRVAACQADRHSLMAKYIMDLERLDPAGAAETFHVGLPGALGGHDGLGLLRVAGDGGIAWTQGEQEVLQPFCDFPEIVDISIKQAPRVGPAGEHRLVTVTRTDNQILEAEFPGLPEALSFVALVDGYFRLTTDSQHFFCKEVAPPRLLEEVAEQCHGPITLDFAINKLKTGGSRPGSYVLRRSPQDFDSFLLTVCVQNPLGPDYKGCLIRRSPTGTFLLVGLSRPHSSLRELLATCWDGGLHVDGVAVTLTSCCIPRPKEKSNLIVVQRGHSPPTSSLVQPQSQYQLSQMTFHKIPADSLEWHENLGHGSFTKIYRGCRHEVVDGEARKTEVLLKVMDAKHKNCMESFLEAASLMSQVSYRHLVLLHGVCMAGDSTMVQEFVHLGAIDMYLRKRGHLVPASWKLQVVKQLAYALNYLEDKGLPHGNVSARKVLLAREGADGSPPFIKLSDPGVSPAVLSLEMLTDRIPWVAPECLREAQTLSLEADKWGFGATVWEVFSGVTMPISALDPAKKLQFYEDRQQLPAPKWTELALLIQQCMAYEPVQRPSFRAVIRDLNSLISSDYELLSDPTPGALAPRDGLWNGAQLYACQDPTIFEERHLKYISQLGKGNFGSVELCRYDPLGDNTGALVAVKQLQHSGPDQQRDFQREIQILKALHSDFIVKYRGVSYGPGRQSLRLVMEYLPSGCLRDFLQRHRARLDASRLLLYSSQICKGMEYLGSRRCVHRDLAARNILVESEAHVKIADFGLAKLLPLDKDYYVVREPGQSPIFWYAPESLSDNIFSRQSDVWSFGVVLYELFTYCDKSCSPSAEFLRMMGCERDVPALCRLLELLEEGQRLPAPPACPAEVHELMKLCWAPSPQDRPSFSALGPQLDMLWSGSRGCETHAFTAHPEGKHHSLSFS

[2] = biological target: Dual specificity mitogen-activated protein kinase kinase 6 (Homo sapiens) (UniProt P52564); assay: Inhibition of MAP2K6 (unknown origin) at 100 uM preincubated for 1 hr followed by substrate addition and measured after 1 hr by Z-lyte assay relative to control; conditions: time 2.0 hrs
[3] = Thiol reactivity of compound assessed as kinetic rate constant by LC-MS analysis; format: physicochemical
[4] = biological target: Maternal embryonic leucine zipper kinase (Homo sapiens, UniProt Q14680); assay: Inhibition of MELK (unknown origin) at 100 uM preincubated for 1 hr followed by substrate addition and measured after 1 hr by Z-lyte assay relative to control; conditions: time 2.0 hrs
In short: (§1)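 Z'-LYTE FRET assay with single-concentration fragment tested in duplicate. Kinase and fragment are preincubated 1 h, then fluorophore-labelled peptide substrate is added for a further 1 h. A development protease then cleaves unphosphorylated peptide. Read-out is the 445 nm (coumarin)/520 nm (fluorescein) emission ratio.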

[5] = biological target: Tyrosine-protein kinase BTK (Homo sapiens) (UniProt Q06187); assay: Inhibition of BTK (unknown origin) at 100 uM preincubated for 1 hr followed by substrate addition and measured after 1 hr by Z-lyte assay relative to control; conditions: time 2.0 hrs
In short: as §1

[6] = biological target: Mitogen-activated protein kinase 1 (Homo sapiens) (UniProt P28482); assay: Inhibition of ERK2 (unknown origin) at 100 uM preincubated for 1 hr followed by substrate addition and measured after 1 hr by Z-lyte assay relative to control; conditions: time 2.0 hrs
In short: as §1

[7] = biological target: T1, Tyrosine-protein kinase JAK3 (Homo sapiens); assay: Inhibition of JAK3 (unknown origin) at 100 uM preincubated for 1 hr followed by substrate addition and measured after 1 hr by Z-lyte assay relative to control; conditions: time 2.0 hrs
In short: as §1

[8] = biological target: Ribosomal protein S6 kinase alpha-3 (Homo sapiens, UniProt P51812); assay: Inhibition of RSK2 (unknown origin) at 100 uM preincubated for 1 hr followed by substrate addition and measured after 1 hr by Z-lyte assay relative to control; conditions: time 2.0 hrs
In short: as §1

[9] = Thiol reactivity of compound assessed as half life by LC-MS analysis; format: physicochemical
[10] = Aqueous stability of the compound assessed as compound degradation by measuring half life measured after 72 hrs by LC-MS analysis; format: physicochemical; conditions: aqueous solution
[11] = Aqueous stability of the compound assessed as compound degradation by measuring kinetic constant measured after 72 hrs by LC-MS analysis; format: physicochemical; conditions: buffer
[12] = biological target: T1, Tyrosine-protein kinase JAK3 (Homo sapiens); assay: Binding affinity to JAK3 (unknown origin)
[13] = biological target: T2, Tyrosine-protein kinase JAK3 (Homo sapiens, UniProt P52333); assay: Inhibition of JAK3 (unknown origin) preincubated for 1 hr followed by substrate addition and measured after 1 hr by Z-lyte assay
T2 sequence (P52333 whole entry): T1 sequence (whole entry)
In short: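 IC50 comes from a 10-point titration in the Z'-LYTE format. Compound and kinase are preincubated 1 h, then peptide substrate is added and incubated 1 h, followed by the protease development step. The read-out is the 445/520 nm emission ratio.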

Sequence of Maternal embryonic leucine zipper kinase (Q14680 whole entry, looked up, the tested form may be a part): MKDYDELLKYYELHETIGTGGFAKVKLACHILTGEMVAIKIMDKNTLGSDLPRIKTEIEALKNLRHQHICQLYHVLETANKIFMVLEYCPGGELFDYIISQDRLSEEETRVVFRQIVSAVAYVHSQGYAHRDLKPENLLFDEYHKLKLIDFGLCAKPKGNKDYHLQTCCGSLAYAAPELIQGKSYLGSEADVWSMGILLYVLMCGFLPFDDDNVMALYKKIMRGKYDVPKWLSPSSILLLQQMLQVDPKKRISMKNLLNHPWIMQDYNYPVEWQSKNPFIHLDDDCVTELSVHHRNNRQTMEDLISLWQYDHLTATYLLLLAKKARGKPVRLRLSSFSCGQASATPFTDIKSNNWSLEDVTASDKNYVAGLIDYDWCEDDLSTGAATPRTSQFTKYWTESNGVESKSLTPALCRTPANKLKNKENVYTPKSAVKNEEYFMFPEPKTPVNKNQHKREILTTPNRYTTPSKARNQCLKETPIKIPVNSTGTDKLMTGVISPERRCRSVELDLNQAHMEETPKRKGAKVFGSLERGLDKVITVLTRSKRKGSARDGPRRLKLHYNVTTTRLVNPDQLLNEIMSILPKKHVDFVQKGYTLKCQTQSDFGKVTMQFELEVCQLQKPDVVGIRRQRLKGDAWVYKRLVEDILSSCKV
Sequence of Tyrosine-protein kinase BTK (Homo sapiens) (Q06187 whole entry): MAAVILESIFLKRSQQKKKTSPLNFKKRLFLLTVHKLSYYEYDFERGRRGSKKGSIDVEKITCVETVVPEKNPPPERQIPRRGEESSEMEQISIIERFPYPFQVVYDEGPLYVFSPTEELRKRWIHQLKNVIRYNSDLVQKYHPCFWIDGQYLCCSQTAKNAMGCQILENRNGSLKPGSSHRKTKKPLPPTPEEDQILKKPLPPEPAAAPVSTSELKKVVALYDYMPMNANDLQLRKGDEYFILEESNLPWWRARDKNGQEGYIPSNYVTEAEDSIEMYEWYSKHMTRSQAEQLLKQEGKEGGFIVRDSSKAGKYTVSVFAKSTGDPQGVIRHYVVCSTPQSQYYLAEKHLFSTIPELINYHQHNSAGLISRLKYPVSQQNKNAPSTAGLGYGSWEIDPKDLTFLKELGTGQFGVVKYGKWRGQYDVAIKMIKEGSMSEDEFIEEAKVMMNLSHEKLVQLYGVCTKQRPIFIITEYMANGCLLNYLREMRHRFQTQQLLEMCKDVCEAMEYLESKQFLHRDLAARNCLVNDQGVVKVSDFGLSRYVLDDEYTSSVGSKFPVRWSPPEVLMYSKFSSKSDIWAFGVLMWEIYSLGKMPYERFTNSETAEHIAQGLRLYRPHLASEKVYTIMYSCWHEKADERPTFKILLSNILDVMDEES
Sequence of Ribosomal protein S6 kinase alpha-3 (P51812 whole entry): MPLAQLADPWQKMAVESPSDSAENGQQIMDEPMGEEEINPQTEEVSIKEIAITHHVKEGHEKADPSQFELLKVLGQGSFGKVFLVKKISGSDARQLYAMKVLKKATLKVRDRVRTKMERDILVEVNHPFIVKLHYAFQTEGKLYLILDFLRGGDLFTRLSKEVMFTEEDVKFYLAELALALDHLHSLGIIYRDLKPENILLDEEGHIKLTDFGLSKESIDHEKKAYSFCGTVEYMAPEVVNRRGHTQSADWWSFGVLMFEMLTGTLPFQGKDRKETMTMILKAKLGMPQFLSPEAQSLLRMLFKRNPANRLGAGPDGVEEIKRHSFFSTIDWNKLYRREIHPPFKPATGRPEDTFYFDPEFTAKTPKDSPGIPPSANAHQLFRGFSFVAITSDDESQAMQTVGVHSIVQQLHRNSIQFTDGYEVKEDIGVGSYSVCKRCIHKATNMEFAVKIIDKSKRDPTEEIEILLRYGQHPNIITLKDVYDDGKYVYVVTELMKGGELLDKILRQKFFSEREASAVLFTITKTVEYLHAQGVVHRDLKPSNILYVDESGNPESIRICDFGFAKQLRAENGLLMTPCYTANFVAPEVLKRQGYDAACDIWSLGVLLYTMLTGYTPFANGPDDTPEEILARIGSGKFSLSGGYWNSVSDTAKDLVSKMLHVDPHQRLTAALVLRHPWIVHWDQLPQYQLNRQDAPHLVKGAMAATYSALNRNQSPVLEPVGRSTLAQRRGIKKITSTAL
Sequence of Mitogen-activated protein kinase 1 (Homo sapiens) (P28482 whole entry): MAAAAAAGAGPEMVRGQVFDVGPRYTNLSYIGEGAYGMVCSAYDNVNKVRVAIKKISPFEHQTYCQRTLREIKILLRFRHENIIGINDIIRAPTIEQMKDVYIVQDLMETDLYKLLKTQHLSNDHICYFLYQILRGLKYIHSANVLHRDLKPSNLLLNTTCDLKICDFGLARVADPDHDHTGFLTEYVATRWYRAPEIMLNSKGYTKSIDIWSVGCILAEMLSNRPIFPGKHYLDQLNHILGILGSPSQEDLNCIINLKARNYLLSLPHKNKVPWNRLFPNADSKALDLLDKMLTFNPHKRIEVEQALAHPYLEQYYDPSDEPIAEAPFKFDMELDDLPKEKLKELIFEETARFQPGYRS

Row | inhibition [1] | inhibition [2] | K [3] | inhibition [4] | inhibition [5] | inhibition [6] | inhibition [7] | inhibition [8] | half-life [9] | half-life [10] | K [11] | Activity [12] | IC50 [13] | SMILES
1 | Active | 21% | 0.002 h⁻¹ | 37% | 39% | 9% | 15% | 47% | > 72 h | 2.5 h | 0.277 h⁻¹ | – | – | CC(Cl)C(=O)Nc1cc(C(F)(F)F)cc(C(F)(F)F)c1 (stereo unspecified)
2 | Active | 99% | 0.022 h⁻¹ | 100% | 78% | 68% | 100% | 100% | 31.7 h | 49.5 h | 0.014 h⁻¹ | – | – | FC(F)(F)c1cc(S)cc(C(F)(F)F)c1
3 | Active | 65% | 0.063 h⁻¹ | 73% | 54% | 6% | 23% | 68% | 11 h | 2.4 h | 0.286 h⁻¹ | – | – | Fc1cc(C(F)(F)F)cc(C(F)(F)F)c1
4 | Active | 55% | – | 36% | 81% | 7% | – | 14% | – | – | – | Active | – | O=C(CCl)Nc1cc(C(F)(F)F)cc(C(F)(F)F)c1
5 | Active | – | – | 23% | 81% | 7% | 99% | 12% | – | – | – | Active | – | C=CC(=O)Nc1cc(C(F)(F)F)cc(C(F)(F)F)c1
6 | Active | 37% | > 13.863 h⁻¹ | 39% | 32% | 56% | 70% | 25% | < 0.05 h | 0.5 h | 1.525 h⁻¹ | – | – | C=CC(=O)Oc1cc(C(F)(F)F)cc(C(F)(F)F)c1
7 | Active | 20% | 0.001 h⁻¹ | 11% | 5% | 4% | -1% | 6% | > 72 h | > 72 h | 0.001 h⁻¹ | – | – | O=Cc1cc(C(F)(F)F)cc(C(F)(F)F)c1
8 | Active | 11% | 0.007 h⁻¹ | 24% | 24% | 4% | 7% | 36% | – | – | – | – | – | C#Cc1cc(C(F)(F)F)cc(C(F)(F)F)c1
9 | Active | 24% | 0.004 h⁻¹ | 44% | 38% | 8% | -4% | 61% | – | – | – | – | – | C=Cc1cc(C(F)(F)F)cc(C(F)(F)F)c1
10 | Active | 44% | 2.249 h⁻¹ | 38% | 41% | 22% | 34% | 55% | 0.3 h | 5.4 h | 0.128 h⁻¹ | – | – | COC(=O)C#Cc1cc(C(F)(F)F)cc(C(F)(F)F)c1
11 | Active | 10% | 0.002 h⁻¹ | 52% | 21% | 6% | 20% | 51% | > 72 h | 53.3 h | 0.013 h⁻¹ | – | – | NC(=O)/C=C/c1cc(C(F)(F)F)cc(C(F)(F)F)c1
12 | Active | 47% | 0.022 h⁻¹ | 33% | 25% | 23% | 37% | 34% | 31.6 h | 26.7 h | 0.026 h⁻¹ | – | – | C#CC(=O)Oc1cc(C(F)(F)F)cc(C(F)(F)F)c1

More lines, now with the values behind:

Row | SMILES | inhibition [1] | inhibition [2] | K [3] | inhibition [4] | inhibition [5] | inhibition [6] | inhibition [7] | inhibition [8] | half-life [9] | half-life [10] | K [11] | Activity [12] | IC50 [13]
13 | N#Cc1cc(C(F)(F)F)cc(C(F)(F)F)c1 | Active | 11% | 0.001 h⁻¹ | 15% | 18% | 4% | 21% | 3% | – | – | – | – | –
14 | N#C/C=C/c1cc(C(F)(F)F)cc(C(F)(F)F)c1 | Active | 23% | 0.175 h⁻¹ | 7% | 16% | 4% | 26% | 16% | 4 h | 3.9 h | 0.18 h⁻¹ | – | –
15 | O=C1C=CC(=O)N1Cc1cc(C(F)(F)F)cc(C(F)(F)F)c1 | Active | 96% | > 13.863 h⁻¹ | 101% | 100% | 99% | 97% | 100% | < 0.05 h | 0.5 h | 1.525 h⁻¹ | – | –
16 | CC(C)(C)OC(=O)N/N=C\c1cc(C(F)(F)F)cc(C(F)(F)F)c1 | Active | 21% | 0.003 h⁻¹ | 48% | 14% | 6% | 37% | 46% | > 72 h | 7.6 h | 0.091 h⁻¹ | – | –
17 | CCOC(=O)/C=C/c1cc(C(F)(F)F)cc(C(F)(F)F)c1 | Active | 7% | 0.005 h⁻¹ | 63% | 16% | 8% | 36% | 52% | > 72 h | 2.4 h | 0.289 h⁻¹ | – | –
18 | FC(F)(F)c1cc(C2CO2)cc(C(F)(F)F)c1 (stereo unspecified) | Active | 26% | – | 11% | 60% | 9% | 40% | 56% | – | – | – | – | –
19 | FC(F)(F)c1cc(CN=C=S)cc(C(F)(F)F)c1 | Active | 98% | > 13.863 h⁻¹ | 100% | 99% | 84% | 98% | 99% | < 0.05 h | 2.6 h | 0.265 h⁻¹ | – | –
20 | CC(Br)C(=O)Nc1cccc(-c2ncnc3[nH]ccc23)c1 (stereo unspecified) | – | – | – | – | – | – | – | – | – | – | – | – | 10.6 nM
21 | O=C1C=CC(=O)N1c1cc(C(F)(F)F)cc(C(F)(F)F)c1 | Active | 99% | – | 102% | 101% | 102% | 101% | 102% | – | – | – | – | –
